Laboratory results: ChEMBL document CHEMBL1926565, “Synthesis, antiproliferative activities and telomerase inhibition evaluation of novel asymmetrical 1,2-disubstituted amidoanthraquinone derivatives” (Eur J Med Chem, 2012)

Tests used:
Format in all cases: functional
[1] = test system: MDA-MB-231; test: Anticancer activity against human MDA-MB-231 cells; settings: for CC50: read-out: LC50 (the source's name)
In short: (§1)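 NCI 60-human-tumour-cell-line panel. Selected analogues were first run at one dose, then some were carried into multi-dose testing. GI50 (50% growth inhibition), TGI (total growth inhibition) and LC50 (50% cell kill) were read as values interpolated where the dose–response curves cross these levels.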

[2] = test system: SNB-19; test: Anticancer activity against human SNB19 cells; settings: read-out: LC50 (the source's name)
In short: (§2)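 Tested by the NCI in its 60-human-tumour-cell-line panel. Dose-response curves were run, and GI₅₀ (50% growth inhibition), TGI (total growth inhibition) and LC₅₀ (50% cell killing) were read as interpolated concentrations where the curves cross those levels.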

[3] = test system: NCI-H23; test: Anticancer activity against human NCI-H23 cells; in short: as §1
[4] = test system: 786-0; test: Anticancer activity against human 786-0 cells; settings: for CC50: read-out: LC50 (the source's name); in short: as §1
[5] = test system: SW-620; test: Anticancer activity against human SW620 cells; settings: for CC50: read-out: LC50 (the source's name)
[6] = test system: A498; test: Anticancer activity against human A498 cells; settings: for CC50: read-out: LC50 (the source's name); in short: as §1
[7] = test system: HT-29; test: Anticancer activity against human HT-29 cells; settings: for CC50: read-out: LC50 (the source's name); in short: as §1
[8] = test system: ACHN; test: Anticancer activity against human ACHN cells; settings: for CC50: read-out: LC50 (the source's name); in short: as §1
[9] = test system: NCI-H322M; test: Anticancer activity against human NCI-H322M cells; in short: as §1
[10] = test system: TK-10; test: Anticancer activity against human TK10 cells; settings: for CC50: read-out: LC50 (the source's name)
[11] = test system: OVCAR-5; test: Anticancer activity against human OVCAR5 cells; settings: for CC50: read-out: LC50 (the source's name); in short: as §1
[12] = test system: T47D; test: Anticancer activity against human T47D cells; settings: for CC50: read-out: LC50 (the source's name)
[13] = test system: IGROV-1; test: Anticancer activity against human IGROV1 cells; settings: for CC50: read-out: LC50 (the source's name); in short: as §1
[14] = test system: U-251; test: Anticancer activity against human U251 cells; settings: for CC50: read-out: LC50 (the source's name)
[15] = test system: MDA-MB-435; test: Anticancer activity against human MDA-MB-435 cells; settings: for CC50: read-out: LC50 (the source's name); in short: as §1
[16] = test system: OVCAR-4; test: Anticancer activity against human OVCAR4 cells; settings: for CC50: read-out: LC50 (the source's name); in short: as §1
[17] = test system: SF-295; test: Anticancer activity against human SF295 cells; settings: for CC50: read-out: LC50 (the source's name); in short: as §1
[18] = test system: KM12; test: Anticancer activity against human KM12 cells; in short: as §1
[19] = test system: PC-3; test: Anticancer activity against human PC3 cells; settings: for CC50: read-out: LC50 (the source's name); in short: as §1
[20] = test system: LOX IMVI; test: Anticancer activity against human LOXIMVI cells; settings: for CC50: read-out: LC50 (the source's name); in short: as §1
[21] = test system: MDA-MB-468; test: Anticancer activity against human MDA-MB-468 cells; settings: for CC50: read-out: LC50 (the source's name); in short: as §1
[22] = test system: EKVX; test: Anticancer activity against human EKVX cells; settings: for CC50: read-out: LC50 (the source's name); in short: as §1
[23] = test system: NCI/ADR-RES; test: Anticancer activity against human NCI/ADR-RES cells; settings: for CC50: read-out: LC50 (the source's name); in short: as §1
[24] = test system: UACC-257; test: Anticancer activity against human UACC257 cells; settings: for CC50: read-out: LC50 (the source's name)
[25] = test system: SF-268; test: Anticancer activity against human SF268 cells; settings: for CC50: read-out: LC50 (the source's name); in short: as §1
[26] = test system: NCI-H226; test: Anticancer activity against human NCI-H226 cells; settings: for CC50: read-out: LC50 (the source's name); in short: as §1
[27] = test system: HL-60(TB); test: Anticancer activity against human HL-60(TB) cells; in short: as §2
[28] = test system: SF-539; test: Anticancer activity against human SF539 cells; settings: read-out: LC50 (the source's name); in short: as §1
[29] = test system: MOLT-4; test: Anticancer activity against human MOLT4 cells; in short: as §1
[30] = test system: CCRF-CEM; test: Anticancer activity against human CCRF-CEM cells; in short: as §1
[31] = test system: RPMI-8226; test: Cytotoxicity against human RPMI8226 cells assessed as cellular growth at 10 uM
In short: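 Single-dose screen run by the NCI across its 60-human-tumour-cell-line panel; growth recorded for each cell line.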

[32] = read-out: LC50 (the source's name)

## Cc1ccc(C(=O)Nc2c(NC(=O)CN3CCN(C)CC3)ccc3c2C(=O)c2ccccc2C3=O)cc1
[1]
  GI50: 3.3 µM
  TGI: > 100 µM
  CC50: > 100 µM
[2]
  CC50: > 100 µM
[3]
  GI50: > 100 µM
  LC50 (50% cell kill): > 100 µM
  TGI: > 100 µM
[4]
  GI50: 5.61 µM
  TGI: > 100 µM
  CC50: > 100 µM
[5]
  TGI: > 100 µM
  CC50: > 100 µM
[6]
  GI50: > 100 µM
  TGI: > 100 µM
  CC50: > 100 µM
[7]
  GI50: 3.09 µM
  TGI: > 100 µM
  CC50: > 100 µM
[8]
  TGI: > 100 µM
  CC50: > 100 µM
[9]
  GI50: > 100 µM
  LC50 (50% cell kill): > 100 µM
  TGI: > 100 µM
[10]
  GI50: > 100 µM
  TGI: > 100 µM
  CC50: > 100 µM
[11]
  GI50: > 100 µM
  TGI: > 100 µM
  CC50: > 100 µM
[12]
  GI50: 2.62 µM
  CC50: > 100 µM
[13]
  GI50: > 100 µM
  TGI: > 100 µM
  CC50: > 100 µM
[14]
  GI50: 3.64 µM
  TGI: > 100 µM
  CC50: > 100 µM
[15]
  GI50: 3.13 µM
  TGI: > 100 µM
  CC50: > 100 µM
[16]
  TGI: > 100 µM
  CC50: > 100 µM
[17]
  GI50: > 100 µM
  TGI: > 100 µM
  CC50: > 100 µM
[18]
  LC50: > 100 µM
  TGI: > 100 µM
[19]
  TGI: > 100 µM
  CC50: > 100 µM
[20]
  TGI: > 100 µM
  CC50: > 100 µM
[21]
  GI50: 2.58 µM
  TGI: > 100 µM
  CC50: > 100 µM
[22]
  TGI: > 100 µM
  CC50: > 100 µM
[23]
  TGI: > 100 µM
  CC50: > 100 µM
[24]
  GI50: 2.23 µM
  TGI: 5.81 µM
  CC50: > 100 µM
[25]
  TGI: > 100 µM
  CC50: > 100 µM
[26]
  GI50: > 100 µM
  TGI: > 100 µM
  CC50: > 100 µM

## Cc1ccc(C(=O)Nc2c(NC(=O)CCl)ccc3c2C(=O)c2ccccc2C3=O)cc1
[1]
  GI50: 6.51 µM
  TGI: > 50 µM
  CC50: > 50 µM
[2]
  CC50: 27.6 µM
[3]
  GI50: 1.78 µM
  LC50 (50% cell kill): 31.4 µM
  TGI: 8.28 µM
[4]
  GI50: 9.48 µM
  TGI: 17.2 µM
  CC50: 31.2 µM
[5]
  GI50: 1.87 µM
  TGI: 9.31 µM
  CC50: > 50 µM
[27]
  GI50: 6.14 µM
  TGI: 24.6 µM
[27]; [32]
  CC50: > 50 µM
[6]
  GI50: 9.87 µM
  TGI: 22.5 µM
  CC50: > 50 µM
[7]
  CC50: > 50 µM
[8]
  GI50: 7.18 µM
  TGI: 14.3 µM
  CC50: 28.6 µM
[9]
  GI50: 3.76 µM
  LC50 (50% cell kill): 45.4 µM
  TGI: 13.7 µM
[28]
  CC50: 25.1 µM
[10]
  GI50: 2.34 µM
  TGI: 4.94 µM
  CC50: 29.2 µM
[11]
  GI50: 11.3 µM
  TGI: 19.2 µM
  CC50: 32.7 µM
[12]
  GI50: 1.19 µM
  TGI: 4.04 µM
  CC50: 46.3 µM
[13]
  GI50: 5.6 µM
  TGI: 17 µM
  CC50: > 50 µM
[14]
  GI50: 1.8 µM
  TGI: 6.83 µM
  CC50: 30.2 µM
[15]
  GI50: 5.73 µM
  TGI: 19.5 µM
  CC50: > 50 µM
[16]
  GI50: 5.52 µM
  TGI: 12 µM
  CC50: 25.9 µM
[29]
  GI50: 2.29 µM
  TGI: 2.95 µM
[29]; [32]
  CC50: > 50 µM
[17]
  CC50: 42.2 µM
[18]
  GI50: 5.56 µM
  LC50: 28.3 µM
  TGI: 12.6 µM
[19]
  GI50: 6.54 µM
  TGI: 15.4 µM
  CC50: 36.5 µM
[20]
  GI50: 0.78 µM
  TGI: 1.84 µM
  CC50: 4.29 µM
[21]
  GI50: 0.83 µM
  TGI: 1.82 µM
  CC50: 3.98 µM
[22]
  GI50: 1.98 µM
  TGI: 14.9 µM
  CC50: > 50 µM
[23]
  GI50: 9.46 µM
  TGI: 30.7 µM
  CC50: > 50 µM
[30]
  GI50: 2.54 µM
  TGI: > 50 µM
[30]; [32]
  CC50: > 50 µM
[24]
  GI50: 1.61 µM
  TGI: 6.27 µM
  CC50: 24.3 µM
[25]
  CC50: > 50 µM
[26]
  GI50: 8.81 µM
  TGI: 20.8 µM
  CC50: 49.1 µM

## Cc1ccc(C(=O)Nc2ccc3c(c2NC(=O)c2ccc(C)cc2)C(=O)c2ccccc2C3=O)cc1
[31]
  Activity: 101.77%
